Drawing on ChEMBL document CHEMBL4004850, “Rational design of reversible inhibitors for trehalose 6-phosphate phosphatases” (Eur J Med Chem, 2017), this text covers Ratio and Ki for 28 compounds.

The structures appear in SMILES notation.

One experiment deals with Ascaris suum. Description: Inhibition of Ascaris suum T6PP using T6P as substrate assessed as fraction of enzyme unbound with compound by measuring ratio of initial velocities of T6P substrate hydrolysis in presence and absence of compound at 1 mM after 5 mins by BioMol green dye based HTS assay. In short, it runs like this: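 T6P is at half saturation ([T6P] = Km), with and without 1 mM inhibitor, at 25 °C. Released phosphate is detected with dye (30 min incubation) by A625. The reported value is V_I/V, the initial-velocity ratio.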

The test system of experiment [1] is Salmonella enterica subsp. enterica serovar Typhimurium. Description: Inhibition of Salmonella typhimurium T6PP using T6P as substrate assessed as fraction of enzyme unbound with compound by measuring ratio of initial velocities of T6P substrate hydrolysis in presence and absence of compound at 1 mM after 5 mins by BioMol green dye based HTS assay. In short, it runs like this:
(§1)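 Freshly purified St-T6PP or Sb-T6PP (5–25 nM) in 50 mM Hepes pH 7.5, 25 mM NaCl, 2 mM MgCl₂, 5% glycerol at 25 °C. T6P at half saturation (Km) for each enzyme. Hydrolysis rate was compared with and without 1 mM inhibitor; phosphate read at 625 nm after 30 min incubation. The ratio VI/V gives the fraction of enzyme not inhibitor-bound.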

The test system of another experiment is Shigella boydii. The experiment in a line: Inhibition of Shigella boydii T6PP using T6P as substrate assessed as fraction of enzyme unbound with compound by measuring ratio of initial velocities of T6P substrate hydrolysis in presence and absence of compound at 1 mM after 5 mins by BioMol green dye based HTS assay. The essentials: as §1
For experiment [2], the target named is T1, Trehalose-phosphatase (Brugia malayi) (UniProt A8NS89).
T1 sequence (whole entry): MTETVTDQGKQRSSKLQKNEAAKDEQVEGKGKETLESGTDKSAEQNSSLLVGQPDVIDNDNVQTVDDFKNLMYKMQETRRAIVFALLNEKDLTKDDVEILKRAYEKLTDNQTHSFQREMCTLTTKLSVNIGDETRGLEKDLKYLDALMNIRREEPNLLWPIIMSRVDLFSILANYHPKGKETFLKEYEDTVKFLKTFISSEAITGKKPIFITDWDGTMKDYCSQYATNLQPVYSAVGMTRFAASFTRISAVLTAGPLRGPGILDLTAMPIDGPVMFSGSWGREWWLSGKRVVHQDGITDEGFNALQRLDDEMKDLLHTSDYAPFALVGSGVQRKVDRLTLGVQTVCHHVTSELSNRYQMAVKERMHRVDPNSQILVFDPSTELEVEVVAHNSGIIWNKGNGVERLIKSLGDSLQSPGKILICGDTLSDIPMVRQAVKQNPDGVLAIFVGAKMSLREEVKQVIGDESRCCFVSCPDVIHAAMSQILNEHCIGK
Description: Inhibition of Brugia malayi T6PP using T6P as substrate assessed as fraction of enzyme unbound with compound by measuring ratio of initial velocities of T6P substrate hydrolysis in presence and absence of compound at 1 mM […] by BioMol green dye based HTS assay.

Another experiment deals with T2, Trehalose-phosphatase (Brugia malayi, UniProt A8NS89).
T2 sequence (A8NS89 whole entry): T1 sequence (whole entry)
The experiment in a line: Competitive inhibition of Brugia malayi T6PP using T6P as substrate by Lineweaver-Burk plot analysis. In short, it runs like this:
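Continuous phosphate-release assay (EnzChek, MESG/purine nucleoside phosphorylase) at 25 °C. Initial velocities of T6P hydrolysis by T6PP were taken at varied T6P with inhibitor at 0, Ki and 2×Ki. Km and Vmax come from double-reciprocal plots.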

On to `OC[C@H]1O[C@H](Oc2ccccc2)[C@H](O)[C@@H](O)[C@@H]1O`, for which the Ratio in the experiment with Ascaris suum amounted to 0.97; in experiment [1] it was 1; in the experiment with Shigella boydii, 0.86; in experiment [2], 0.96.
`O=S(=O)(O)OC[C@H]1O[C@H](O)[C@H](O)[C@@H](O)[C@@H]1O`: the Ratio with Ascaris suum was determined as 0.94; in experiment [1] it was 0.84; in the experiment on Shigella boydii, 0.75; in experiment [2], 0.93.
By Ki is commonly meant a measure of affinity in units of concentration, obtained from inhibition or displacement. The low end stands for higher affinity, the high end for lower affinity. In turn, `OC[C@H]1O[C@H](O[C@H]2O[C@H](CO)[C@@H](O)[C@H](O)[C@H]2O)[C@H](O)[C@@H](O)[C@@H]1O` [TREHALOSE] had a Ki at Trehalose-phosphatase greater than 10000 µM. The Ratio with Ascaris suum amounted to 0.97; in experiment [1], 0.88; in the experiment on Shigella boydii it was 1.01; in experiment [2], 0.98.
On to `OC[C@H]1O[C@@H](Oc2ccccc2)[C@H](O)[C@@H](O)[C@@H]1O`, for which the Ratio was 1 in the experiment with Ascaris suum, 0.87 in experiment [1], 0.9 in the experiment with Shigella boydii and 1.12 in experiment [2].
Take `Nc1ccc(O[C@@H]2O[C@H](COS(=O)(=O)O)[C@@H](O)[C@H](O)[C@H]2O)cc1`: the Ratio turned out to be 0.74 with Ascaris suum, 0.94 in experiment [1], 1.03 in the experiment on Shigella boydii and 0.63 in experiment [2].
Turning to `CO[C@H]1O[C@H](COS(=O)(=O)O)[C@@H](O)[C@H](O)[C@H]1O`, the Ratio with Ascaris suum was 1.07; in experiment [1], 1.04; in the experiment with Shigella boydii it was 1; in experiment [2], 0.8.
For `COc1cc(C=O)cc(OC)c1O[C@@H]1O[C@H](COS(=O)(=O)O)[C@@H](O)[C@H](O)[C@H]1O`, in that order: 0.94, 0.96, 1 and 0.55.
Turning to `O=S(=O)(O)OC[C@H]1O[C@@H](Oc2ccc(F)c(F)c2)[C@H](O)[C@@H](O)[C@@H]1O`, the Ratio amounted to 0.88 in the experiment with Ascaris suum, 0.89 in experiment [1], 0.92 in the experiment with Shigella boydii and 0.74 in experiment [2].
On to `NS(=O)(=O)OCc1cccc(N[C@@H]2O[C@H](CO)[C@@H](O)[C@H](O)[C@H]2O)c1`, for which the Ratio was found to be 0.96 in the experiment with Ascaris suum, 1 in experiment [1], 0.85 with Shigella boydii and 1.05 in experiment [2].
For the compound `O=[N+]([O-])c1ccc(O[C@@H]2O[C@H](COS(=O)(=O)O)[C@@H](O)[C@H](O)[C@H]2O)cc1`, the Ratio in the experiment with Ascaris suum is 0.83; in experiment [1], 0.68; in the experiment on Shigella boydii, 0.77; in experiment [2] it was 0.64.
With `O=S(=O)(O)OC[C@H]1O[C@@H](Oc2ccc(CO)cc2)[C@H](O)[C@@H](O)[C@@H]1O`, the Ratio in the experiment on Ascaris suum turned out to be 0.76; in experiment [1], 0.79; in the experiment on Shigella boydii, 0.67; in experiment [2] it was 0.68.
For the compound `CC(=O)Nc1ccc(O[C@@H]2O[C@H](COS(=O)(=O)O)[C@@H](O)[C@H](O)[C@H]2O)cc1`, the Ratio amounted to 0.9 in the experiment with Ascaris suum, 0.85 in experiment [1], 0.88 in the experiment on Shigella boydii and 0.87 in experiment [2].
As for `O=S(=O)(O)OC[C@H]1O[C@@H](Oc2cccc(CO)c2)[C@H](O)[C@@H](O)[C@@H]1O`, the Ratio in the experiment with Ascaris suum amounted to 0.63; in experiment [1], 0.77; with Shigella boydii it was 0.46; in experiment [2], 0.69.
Regarding `O=S(=O)(O)OC[C@H]1O[C@@H](Oc2cccc3ccccc23)[C@H](O)[C@@H](O)[C@@H]1O`, the Ratio was determined as 0.91 in the experiment on Ascaris suum, 0.8 in experiment [1], 0.85 in the experiment with Shigella boydii and 0.85 in experiment [2].
In the case of `O=S(=O)(O)OC[C@H]1O[C@@H](n2cc(-c3ccccc3)nn2)[C@H](O)[C@@H](O)[C@@H]1O`, the Ratio was 0.76 with Ascaris suum, 0.97 in experiment [1], 0.9 in the experiment on Shigella boydii and 0.98 in experiment [2].
In turn, `O=S(=O)(O)OC[C@H]1O[C@H](OCc2ccccc2)[C@H](O)[C@@H](O)[C@@H]1O` yielded a Ki at Trehalose-phosphatase of 160 µM. Besides, the Ratio in the experiment on Ascaris suum came to 0.86; in experiment [1], 0.47; in the experiment with Shigella boydii, 0.74; in experiment [2] it was 0.07.
Consider `O=Cc1ccc(O[C@@H]2O[C@H](COS(=O)(=O)O)[C@@H](O)[C@H](O)[C@H]2O)cc1`, for which the Ratio with Ascaris suum came to 0.81; in experiment [1] it was 0.87; in the experiment with Shigella boydii, 1.06; in experiment [2] it was 1.
For `CO[C@H]1O[C@H](COS(=O)(=O)O)[C@@H](OCc2ccccc2)[C@H](O)[C@H]1O`, in that order: 0.99, 0.97, 0.95 and 0.68.
Take `O=S(=O)(O)OC[C@H]1O[C@@H](Oc2ccccc2CO)[C@H](O)[C@@H](O)[C@@H]1O`: the Ratio in the experiment with Ascaris suum turned out to be 0.9; in experiment [1] it was 0.73; in the experiment with Shigella boydii, 0.85; in experiment [2], 0.89.
With `OC[C@H]1O[C@@H](NC(=S)Nc2ccccc2)[C@H](O)[C@@H](O)[C@@H]1O`, the Ratio is 0.81 in the experiment on Ascaris suum, 1.09 in experiment [1], 0.92 in the experiment with Shigella boydii and 0.99 in experiment [2].
For `CO[C@H]1O[C@H](COS(=O)(=O)O)[C@@H](O)[C@H](OCc2ccccc2)[C@H]1O`, in that order: 1.04, 0.99, 0.84 and 0.67.
On to `OC[C@H]1O[C@@H](Nc2ccccc2)[C@H](O)[C@@H](O)[C@@H]1O`, for which the Ratio with Ascaris suum was 0.97; in experiment [1], 0.77; with Shigella boydii, 0.92; in experiment [2], 1.
For `CCCCCCCCO[C@@H]1O[C@H](COS(=O)(=O)O)[C@@H](O)[C@H](O)[C@H]1O`, in that order: 0.9, 0.54, 0.79 and 0.72.
On to `O=Cc1ccccc1O[C@@H]1O[C@H](COS(=O)(=O)O)[C@@H](O)[C@H](O)[C@H]1O`, for which the Ratio amounted to 0.99 with Ascaris suum, 0.85 in experiment [1], 0.96 with Shigella boydii and 0.79 in experiment [2].
As for `CO[C@H]1O[C@H](COS(=O)(=O)O)[C@@H](O)[C@H](O)[C@H]1OCc1ccccc1`, the Ratio in the experiment with Ascaris suum amounted to 0.96; in experiment [1], 0.95; in the experiment on Shigella boydii, 1; in experiment [2], 0.53.
`O=Cc1cccc(O[C@@H]2O[C@H](COS(=O)(=O)O)[C@@H](O)[C@H](O)[C@H]2O)c1`: the Ratio with Ascaris suum was 0.78; in experiment [1], 0.95; in the experiment on Shigella boydii, 0.81; in experiment [2] it was 1.05.
For `OC[C@H]1O[C@@H](n2cc(-c3ccccc3)nn2)[C@H](O)[C@@H](O)[C@@H]1O`, the Ratio in the experiment on Ascaris suum was found to be 0.96; in experiment [1], 0.9; with Shigella boydii, 1; in experiment [2], 0.85.
On to `O=S(=O)(O)OCc1cccc(O[C@@H]2O[C@H](CO)[C@@H](O)[C@H](O)[C@H]2O)c1`, for which the Ratio is 0.98 with Ascaris suum, 0.85 in experiment [1], 0.8 with Shigella boydii and 0.59 in experiment [2].
